Laboratory results as given in ChEMBL document CHEMBL1671867, “Novel polymyxin derivatives carrying only three positive charges are effective antibacterial agents” (Antimicrob Agents Chemother, 2008).
≈ marks a conversion by molar mass, not a printed value. Blank lines part the entries; values can stand above or below the compound they belong to. Bridge positions count the residues as written; N and C are the ends. Square brackets hold non-standard residues; d marks the D form. Peptide text beside a SMILES is read from it. * marks the point of attachment. Octanoyl = CCCCCCCC(=O)*; Dab = NCC[C@H](N)C(=O)O; Abu = CC[C@H](N)C(=O)O

What was measured:
[1] = test system: Escherichia coli; assay: Antibacterial activity against Escherichia coli IH3080 assessed as growth inhibition at 10 ug after 18 hrs by […]; format: functional
[2] = test system: Escherichia coli; assay: Antibacterial activity against Escherichia coli IH3080 assessed as growth inhibition at 10 ug after 18 hrs by […] in presence of 1 ug/ml rifampin; format: functional
[3] = Inhibition of [3H]gentamicin binding to brush border membrane of renal cortex
How it was run: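 Brush border membrane vesicles prepared from male albino rat renal cortex by Mg2+-EGTA precipitation. Incubated with 20 μM [3H]gentamicin in 10 mM HEPES pH 7.5 with 300 mM mannitol, with or without compound, 60 min at 4°C. Then filtered, washed, and bound radioactivity counted by scintillation. IC50 fitted with the Hill equation.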

[4] = test system: Serratia marcescens; assay: Antibacterial activity against Serratia marcescens ATCC 8100 by CLSI M7-A7 agar dilution method; format: functional
How it was run: (§1)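 Agar dilution on Mueller-Hinton agar with test substance at 0.25 to 32 μg/ml in twofold steps. Spots of about 10^4 CFU applied with a multipoint inoculator.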

[5] = test system: Acinetobacter baumannii; assay: Antibacterial activity against Acinetobacter baumannii ATCC 19606 by CLSI M7-A7 agar dilution method; format: functional
[6] = test system: Klebsiella pneumoniae; assay: Antibacterial activity against Klebsiella pneumoniae by CLSI M7-A7 agar dilution method; format: functional; how it was run: as §1
[7] = test system: Escherichia coli; assay: Antibacterial activity against Escherichia coli IH3080 by CLSI M7-A7 agar dilution method; format: functional
[8] = test system: Enterobacter cloacae; assay: Antibacterial activity against Enterobacter cloacae ATCC 23355 by CLSI M7-A7 agar dilution method; format: functional
[9] = test system: Enterobacter cloacae; assay: Antibacterial activity against Enterobacter cloacae by CLSI M7-A7 agar dilution method; format: functional
[10] = test system: Pseudomonas aeruginosa; assay: Antibacterial activity against Pseudomonas aeruginosa ATCC 27853 by CLSI M7-A7 agar dilution method; format: functional; how it was run: as §1
[11] = test system: Citrobacter freundii; assay: Antibacterial activity against Citrobacter freundii ATCC 8090 by CLSI M7-A7 agar dilution method; format: functional
[12] = test system: Klebsiella oxytoca; assay: Antibacterial activity against Klebsiella oxytoca ATCC 13182 by CLSI M7-A7 agar dilution method; format: functional; how it was run: as §1
[13] = test system: Escherichia coli; assay: Antibacterial activity against Escherichia coli SC 9252 by CLSI M7-A7 agar dilution method; format: functional
[14] = test system: Escherichia coli; assay: Antibacterial activity against Escherichia coli by CLSI M7-A7 agar dilution method; format: functional; how it was run: as §1
[15] = test system: Enterobacter cloacae; assay: Antibacterial activity against Enterobacter cloacae CCUG52947 by CLSI M7-A7 agar dilution method; format: functional
[16] = test system: Escherichia coli; assay: Antibacterial activity against Escherichia coli ATCC […] by CLSI M7-A7 agar dilution method; format: functional
[17] = test system: Klebsiella pneumoniae; assay: Antibacterial activity against Klebsiella pneumoniae CCUG45421 by CLSI M7-A7 agar dilution method; format: functional; how it was run: as §1
[18] = test system: Klebsiella oxytoca; assay: Antibacterial activity against Klebsiella oxytoca CCUG51683 by CLSI M7-A7 agar dilution method; format: functional; how it was run: as §1
[19] = test system: Acinetobacter baumannii; assay: Antibacterial activity against Acinetobacter baumannii by CLSI M7-A7 agar dilution method; format: functional
[20] = test system: Candida albicans; assay: Antibacterial activity against Candida albicans ATCC 28366 by CLSI M7-A7 agar dilution method; format: functional
[21] = test system: Staphylococcus aureus; assay: Antibacterial activity against Staphylococcus aureus ATCC 25923 by CLSI M7-A7 agar dilution method; format: functional; how it was run: as §1
[22] = test system: Escherichia coli; assay: Antibacterial activity against Escherichia coli SC 9253 by CLSI M7-A7 agar dilution method; format: functional; how it was run: as §1

Compound: CCCCCCCC(=O)N[C@H](C(=O)N[C@@H](CC(N)=O)C(=O)N[C@H]1CCNC(=O)[C@H]([C@@H](C)O)NC(=O)[C@H](CCN)NC(=O)[C@H](CCN)NC(=O)[C@H](CC(C)C)NC(=O)[C@H](Cc2ccccc2)NC(=O)[C@H](CCN)NC1=O)[C@@H](C)O (Octanoyl-TN[Dab][Dab]FL[Dab][Dab]T; lactam 3-C)
inhibition zone (IZ) [1]: 10 mm2
inhibition zone (IZ) [2]: 180 mm2

IC50 [3]: 39.3 µM
Compound: POLYMYXIN B

Compound: CCCCCCCC(=O)N[C@H](C(=O)N[C@@H](CCN)C(=O)N[C@H]1CCNC(=O)[C@H]([C@@H](C)O)NC(=O)[C@H](CC)NC(=O)[C@H](CCN)NC(=O)[C@H](CC(C)C)NC(=O)[C@@H](Cc2ccccc2)NC(=O)[C@H](CCN)NC1=O)[C@@H](C)O (Octanoyl-T[Dab][Dab][Dab][dF]L[Dab][Abu]T; lactam 3-C)
inhibition zone (IZ) [1]: 0 mm2
inhibition zone (IZ) [2]: 170 mm2

Compound: CCCCCCCC(=O)N[C@H](C(=O)N[C@H](C(=O)N[C@H](CO)C(=O)N[C@H]1CCNC(=O)[C@H]([C@@H](C)O)NC(=O)[C@H](CCN)NC(=O)[C@H](CCN)NC(=O)[C@H](CC(C)C)NC(=O)[C@H](Cc2ccccc2)NC(=O)[C@H](CCN)NC1=O)[C@@H](C)O)[C@@H](C)O
inhibition zone (IZ) [1]: 160 mm2
inhibition zone (IZ) [2]: 190 mm2

Compound: CCCCCCCC(=O)N[C@H](C(=O)N[C@H](CO)C(=O)N[C@H]1CCNC(=O)[C@H]([C@@H](C)O)NC(=O)[C@H](CCN)NC(=O)[C@H](CCN)NC(=O)[C@H]([C@@H](C)O)NC(=O)[C@H](Cc2ccccc2)NC(=O)[C@H](CCN)NC1=O)[C@@H](C)O
inhibition zone (IZ) [1]: 172 mm2
inhibition zone (IZ) [2]: 190 mm2

MIC [4]: > 32 µg/mL
MIC [5]: > 32 µg/mL
MIC [6]: > 32 µg/mL
MIC [7]: > 32 µg/mL
MIC [8]: 32 µg/mL (≈ 29.8 µM)
MIC [9]: > 32 µg/mL
MIC [10]: > 32 µg/mL
MIC [11]: 16 µg/mL (≈ 14.9 µM)
MIC [12]: 32 µg/mL (≈ 29.8 µM)
MIC [13]: > 32 µg/mL
MIC [14]: > 16 µg/mL
MIC [15]: > 32 µg/mL
MIC [16]: > 32 µg/mL
MIC [17]: > 32 µg/mL
MIC [18]: 32 µg/mL (≈ 29.8 µM)
MIC [19]: > 32 µg/mL
MIC [20]: > 32 µg/mL
MIC [21]: > 32 µg/mL
MIC [22]: > 32 µg/mL
Compound: CCCCCCCC(=O)N[C@H](C(=O)N[C@@H](CC)C(=O)N[C@H]1CCNC(=O)[C@H]([C@@H](C)O)NC(=O)[C@H](CCN)NC(=O)[C@H](CCN)NC(=O)[C@H](CC(C)C)NC(=O)[C@@H](Cc2ccccc2)NC(=O)[C@H](CCN)NC1=O)[C@@H](C)O (Octanoyl-T[Abu][Dab][Dab][dF]L[Dab][Dab]T; lactam 3-C)
inhibition zone (IZ) [1]: 32 mm2
inhibition zone (IZ) [2]: 194 mm2

Compound: CCCCCCCC(=O)N[C@H](C(=O)N[C@@H](CCN)C(=O)N[C@H]1CCNC(=O)[C@H]([C@@H](C)O)NC(=O)[C@H](CCN)NC(=O)[C@H](CC)NC(=O)[C@H](CC(C)C)NC(=O)[C@@H](Cc2ccccc2)NC(=O)[C@H](CCN)NC1=O)[C@@H](C)O (Octanoyl-T[Dab][Dab][Dab][dF]L[Abu][Dab]T; lactam 3-C)
inhibition zone (IZ) [1]: 60 mm2
inhibition zone (IZ) [2]: 250 mm2

Compound: CCCCCCCC(=O)N[C@H](C(=O)N[C@@H](C(=O)N[C@H]1CCNC(=O)[C@H]([C@@H](C)O)NC(=O)[C@H](CCN)NC(=O)[C@H](CCN)NC(=O)[C@H]([C@@H](C)O)NC(=O)[C@H](Cc2ccccc2)NC(=O)[C@H](CCN)NC1=O)[C@@H](C)O)[C@@H](C)O
inhibition zone (IZ) [1]: 200 mm2
inhibition zone (IZ) [2]: 250 mm2

Compound: CCCCCCCC(=O)N[C@H](C)C(=O)N[C@H](C)C(=O)N[C@H]1CCNC(=O)[C@H]([C@@H](C)O)NC(=O)[C@H](CCN)NC(=O)[C@H](CCN)NC(=O)[C@H](CC(C)C)NC(=O)[C@H](Cc2ccccc2)NC(=O)[C@H](CCN)NC1=O
inhibition zone (IZ) [1]: 0 mm2
inhibition zone (IZ) [2]: 200 mm2

Compound: CCCCCCCC(=O)N[C@H](C(=O)N[C@@H](CC)C(=O)N[C@H]1CCNC(=O)[C@H]([C@@H](C)O)NC(=O)[C@H](CCN)NC(=O)[C@H](CC)NC(=O)[C@H](CC(C)C)NC(=O)[C@@H](Cc2ccccc2)NC(=O)[C@H](CCN)NC1=O)[C@@H](C)O (Octanoyl-T[Abu][Dab][Dab][dF]L[Abu][Dab]T; lactam 3-C)
inhibition zone (IZ) [1]: 0 mm2
inhibition zone (IZ) [2]: 10 mm2
